Data taken from ChEMBL document CHEMBL1131440, “Synthesis and potent antifolate activity and cytotoxicity of B-ring deaza analogues of the nonpolyglutamatable dihydrofolate reductase inhibitor Nalpha-(4-amino-4-deoxypteroyl)-Ndelta-hemiphthaloyl- L-ornithine (PT523)” (J Med Chem, 1998).

Experiments:
786-0 = test: Compound was evaluated for in vitro activity against 786-0 kidney cell lines (Human tumor cells ); type: functional, cell-based
Summary of the method: (§1)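 NCI Developmental Therapeutics Program human tumor cell panel; drug exposure in 96-well plates for the last 48 h of a 72-h incubation, then cells stained for total protein with sulforhodamine B per the standard NCI protocol. Data supplied by NCI.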

A498 = test: Compound was evaluated for in vitro activity against A498 kidney cell lines (Human tumor cells ); type: functional, cell-based; summary of the method: as §1
ACHN = test: Compound was evaluated for in vitro activity against ACHN kidney cell lines (Human tumor cells ); type: functional, cell-based; summary of the method: as §1
A549 = test: Compound was evaluated for in vitro activity against A549/ATCC lung cancer cell lines (Human tumor cells )
BT-549 = test: Compound was evaluated for in vitro activity against BT-549 breast cancer cell lines (Human tumor cells ); type: functional, cell-based; summary of the method: as §1
CCRF-CEM = test: Compound was evaluated for in vitro activity against CCRF-CEM leukemia cell lines (Human tumor cells ); type: functional, cell-based; summary of the method: as §1
COLO 205 = test: Compound was evaluated for in vitro activity against COLO 205 Colon cell lines (Human tumor cells ); type: functional, cell-based
Summary of the method: (§2)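 Total protein then stained with sulforhodamine B following the standard NCI protocol. Data supplied by the NCI Developmental Therapeutics Program.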

DU-145 = test: Compound was evaluated for in vitro activity against DU-145 prostate cell lines (Human tumor cells ); type: functional, cell-based; summary of the method: as §1
Dihydrofolate reductase = target: T1, Dihydrofolate reductase (Homo sapiens, UniProt P00374); test: Compound was evaluated for the inhibition of Dihydrofolate reductase at concentration ranged from 0.15-0.50 uM
T1 sequence (P00374 whole entry): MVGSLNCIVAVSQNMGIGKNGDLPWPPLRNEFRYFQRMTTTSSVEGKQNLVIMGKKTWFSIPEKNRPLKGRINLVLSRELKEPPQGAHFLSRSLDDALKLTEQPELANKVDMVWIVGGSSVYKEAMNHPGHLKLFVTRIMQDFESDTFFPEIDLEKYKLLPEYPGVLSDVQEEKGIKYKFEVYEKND

HCT-15 = test: Compound was evaluated for in vitro activity against HCT-15 Colon cell lines (Human tumor cells ); type: functional, cell-based; summary of the method: as §1
HCT-116 = test: Compound was evaluated for in vitro activity against HCT116 Colon cell lines (Human tumor cells ); type: functional, cell-based; summary of the method: as §1
HOP-92 = test: Compound was evaluated for in vitro activity against HOP-92 lung cancer cell lines (Human tumor cells ); type: functional, cell-based; summary of the method: as §1
HCC 2998 = test: Compound was evaluated for in vitro activity against HCC2998 Colon cell lines (Human tumor cells ); type: functional, cell-based; summary of the method: as §1
HL-60 = test: Compound was evaluated for in vitro activity against HL-60(TB) leukemia cell lines (Human tumor cells ); type: functional, cell-based; summary of the method: as §1
Hs-578T = test: Compound was evaluated for in vitro activity against Hs 578.T breast cancer cell lines (Human tumor cells ); type: functional, cell-based; summary of the method: as §1
KM12 = test: Compound was evaluated for in vitro activity against KM-12 Colon cell lines (Human tumor cells ); type: functional, cell-based; summary of the method: as §1
K562 = test: Compound was evaluated for in vitro activity against K562 leukemia cell lines (Human tumor cells ); type: functional, cell-based; summary of the method: as §1
IGROV-1 = test: Compound was evaluated for in vitro activity against IGROV1 Ovary cell lines (Human tumor cells ); type: functional, cell-based; summary of the method: as §1
M14 = test: Compound was evaluated for in vitro activity against M14 Melanoma cell lines (Human tumor cells ); type: functional, cell-based; summary of the method: as §1
LOX IMVI = test: Compound was evaluated for in vitro activity against LOXIMV1 Melanoma cell lines (Human tumor cells ); type: functional, cell-based; summary of the method: as §2
MDA-MB-435 = test: Compound was evaluated for in vitro activity against MDA-MB-435 breast cancer cell lines (Human tumor cells ); type: functional, cell-based; summary of the method: as §1
Malme-3M = test: Compound was evaluated for in vitro activity against MALME-3M Melanoma cell lines (Human tumor cells ); type: functional, cell-based; summary of the method: as §1
MCF7 = test: Compound was evaluated for in vitro activity against MCF-7 breast cancer cell lines (Human tumor cells ); type: functional, cell-based; summary of the method: as §2
NCI-H460 = test: Compound was evaluated for in vitro activity against NCI-H460 lung cancer cell lines (Human tumor cells ); type: functional, cell-based; summary of the method: as §1
NCI-H226 = test: Compound was evaluated for in vitro activity against NCI-H226 lung cancer cell lines (Human tumor cells ); type: functional, cell-based; summary of the method: as §1
OVCAR-3 = test: Compound was evaluated for in vitro activity against OVCAR-3 Ovary cell lines (Human tumor cells ); type: functional, cell-based; summary of the method: as §2
OVCAR-8 = test: Compound was evaluated for in vitro activity against OVCAR-8 Ovary cell lines (Human tumor cells ); type: functional, cell-based; summary of the method: as §1
OVCAR-4 = test: Compound was evaluated for in vitro activity against OVCAR-4 Ovary cell lines (Human tumor cells ); type: functional, cell-based; summary of the method: as §1
OVCAR-5 = test: Compound was evaluated for in vitro activity against OVCAR-5 Ovary cell lines (Human tumor cells ); type: functional, cell-based; summary of the method: as §1
NCI-H23 = test: Compound was evaluated for in vitro activity against NCI-H23 lung cancer cell lines (Human tumor cells ); type: functional, cell-based; summary of the method: as §1
PC-3 = test: Compound was evaluated for in vitro activity against PC-3 prostate cell lines (Human tumor cells ); type: functional, cell-based; summary of the method: as §1
RXF 393 = test: Compound was evaluated for in vitro activity against RXF-393 kidney cell lines (Human tumor cells ); type: functional, cell-based; summary of the method: as §1
RPMI-8226 = test: Compound was evaluated for in vitro activity against RPMI-8226 leukemia cell lines (Human tumor cells ); type: functional, cell-based; summary of the method: as §1
SF-268 = test: Compound was evaluated for in vitro activity against SF-268 CNS cell lines (Human tumor cells ); type: functional, cell-based; summary of the method: as §1
SF-295 = test: Compound was evaluated for in vitro activity against SF-295 CNS cell lines (Human tumor cells ); type: functional, cell-based; summary of the method: as §1
SNB- = test: Compound was evaluated for in vitro activity against […] CNS cell lines (Human tumor cells ); type: functional, cell-based; summary of the method: as §1
SR = test: Compound was evaluated for in vitro activity against SR leukemia cell lines (Human tumor cells ); type: functional, cell-based; summary of the method: as §1
SK-MEL-28 = test: Compound was evaluated for in vitro activity against SK-MEL28 Melanoma cell lines (Human tumor cells ); type: functional, cell-based; summary of the method: as §1
SK-MEL-2 = test: Compound was evaluated for in vitro activity against SK-MEL-2 Melanoma cell lines (Human tumor cells ); type: functional, cell-based; summary of the method: as §1
[1] = Compound was tested for in vitro antitumor activity, using SCC25 human head and neck squamous carcinoma cells; type: functional; details: SCC-25
Summary of the method: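 Clonogenic assay: SCC25 cells exposed to graded drug concentrations for 72 h at 37 °C, 5% CO2, in DMEM with 10% FBS and hydrocortisone ([…]). Then replated as single cells at drug-dependent densities and grown in drug-free medium 10-14 days. Colonies stained with crystal violet; only colonies of ≥50 cells scored. IC50 is mean ± SD of ≥3 assays on different days.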

SK-MEL-5 = test: Compound was evaluated for in vitro activity against SK-MEL-5 Melanoma cell lines (Human tumor cells ); type: functional, cell-based; summary of the method: as §1
TK-10 = test: Compound was evaluated for in vitro activity against TK-10 kidney cell lines (Human tumor cells ); type: functional, cell-based; summary of the method: as §1
T47D = test: Compound was evaluated for in vitro activity against T-47D breast cancer cell lines (Human tumor cells ); type: functional, cell-based; summary of the method: as §1
UACC-257 = test: Compound was evaluated for in vitro activity against UACC-257 Melanoma cell lines (Human tumor cells ); type: functional, cell-based; summary of the method: as §1
U-251 = test: Compound was evaluated for in vitro activity against U251 CNS cell lines (Human tumor cells ); type: functional, cell-based; summary of the method: as §1
NCI/ADR-RES = test: Compound was evaluated for in vitro activity against NCI/ADR-RES breast cancer cell lines (Human tumor cells ); type: functional, cell-based; summary of the method: as §2
NCI-H522 = test: Compound was evaluated for in vitro activity against NCI-H522 lung cancer cell lines (Human tumor cells ); type: functional, cell-based; summary of the method: as §1
SF-539 = test: Compound was evaluated for in vitro activity against SF-539 CNS cell lines (Human tumor cells ); type: functional, cell-based; summary of the method: as §2
MOLT-4 = test: Compound was evaluated for in vitro activity against MOLT-4 leukemia cell lines (Human tumor cells ); type: functional, cell-based; summary of the method: as §1
UACC-62 = test: Compound was evaluated for in vitro activity against UACC-62 Melanoma cell lines (Human tumor cells ); type: functional, cell-based; summary of the method: as §1
EKVX = test: Compound was evaluated for in vitro activity against EKVX lung cancer cell lines (Human tumor cells ); type: functional, cell-based; summary of the method: as §1

Cc1c(CNc2ccc(C(=O)NC(CCCNC(=O)c3ccccc3C(=O)O)C(=O)O)cc2)cnc2nc(N)nc(N)c12 (configuration not stated)
IC50 (786-0): < 0.1 nM
IC50 (A498): > 1000 nM
IC50 (ACHN): 0.39 nM
IC50 (A549): 0.42 nM
IC50 (BT-549): > 1000 nM
IC50 (CCRF-CEM): 0.57 nM
IC50 (COLO 205): 6.7 nM
IC50 (DU-145): < 1 nM
Ki (Dihydrofolate reductase): 0.0004 nM
IC50 (HCT-15): 0.45 nM
IC50 (HCT-116): 0.58 nM
IC50 (HOP-92): > 1000 nM
IC50 (HCC 2998): 0.9 nM
IC50 (HL-60): < 1 nM
IC50 (Hs-578T): 100 nM
IC50 (KM12): 0.52 nM
IC50 (K562): < 0.1 nM
IC50 (IGROV-1): 0.52 nM
IC50 (M14): 0.66 nM
IC50 (LOX IMVI): < 0.1 nM
IC50 (MDA-MB-435): 0.6 nM
IC50 (Malme-3M): 47 nM
IC50 (MCF7): 0.7 nM
IC50 (NCI-H460): 0.38 nM
IC50 (NCI-H226): 0.62 nM
IC50 (OVCAR-3): 17 nM
IC50 (OVCAR-8): 0.32 nM
IC50 (OVCAR-4): > 1000 nM
IC50 (OVCAR-5): 200 nM
IC50 (NCI-H23): 1.5 nM
IC50 (PC-3): < 0.1 nM
IC50 (RXF 393): 380 nM
IC50 (RPMI-8226): 0.84 nM
IC50 (SF-268): 0.36 nM
IC50 (SF-295): 0.59 nM
IC50 (SNB-): 2.2 nM
IC50 (SR): 0.45 nM
IC50 (SK-MEL-28): 190 nM
IC50 (SK-MEL-2): > 1000 nM
IC50 [1]: 0.72 nM
IC50 (SK-MEL-5): 0.64 nM
IC50 (TK-10): > 1000 nM
IC50 (T47D): > 1000 nM
IC50 (UACC-257): 470 nM
IC50 (U-251): 3.6 nM
IC50 (NCI/ADR-RES): 0.3 nM
IC50 (NCI-H522): 1.5 nM
IC50 (SF-539): 0.46 nM
IC50 (MOLT-4): 0.57 nM
IC50 (UACC-62): 0.4 nM
IC50 (EKVX): 2.5 nM

Nc1nc(N)c2cc(CNc3ccc(C(=O)NC(CCCNC(=O)c4ccccc4C(=O)O)C(=O)O)cc3)ccc2n1 (configuration not stated)
IC50 [1]: 0.61 nM
